Results pooled from the literature.
CDK8: Cyclin-dependent kinase 8 (CDK8, Homo sapiens, UniProt P49336)
CDK8 with cyclin C: Cyclin-dependent kinase 8, with cyclin C (CDK8, Homo sapiens, UniProt P49336)

Structure (SMILES)	target	assay	setting	endpoint	result
Cc1ccc(C(=O)Nc2ccc(CN3CCN(C)CC3)c(C(F)(F)F)c2)cc1C#Cc1cnc2cccnn12	CDK8	enzyme activity, inhibitor	23.5 nM	remaining activity	9.5%
Cc1sc(C(=O)NC2COC2)cc1-n1cc(NC(=O)Nc2c(F)cccc2Cl)cn1	CDK8 with cyclin C	enzyme activity, inhibitor	10 µM	remaining activity	92.7%
Cn1c2c(Cl)c(Cl)ccc2c2cc(N)[nH]c(=O)c21	CDK8	thermal stability, DSF	10 µM	ΔTm	0.7 °C
CC(C)CC(=O)N1CCc2nc(-c3ccc(Br)cc3)nc(N(C)Cc3ccccc3)c2C1	CDK8	cell-free assay, competition with immobilised ligand	0.1 µM	remaining binding	82%
CC(C)(C)c1nc2c(s1)c1nc(N)ncc1c1ccc(NS(=O)(=O)c3c(F)cccc3F)c(F)c12	CDK8 with cyclin C	enzyme activity, inhibitor, radiometric	1 µM	remaining activity	100%
COc1ccnn2ncc(-c3ccnc(N(C)C)n3)c12	CDK8	binding	1 µM	remaining binding	100%
O=C(O)[C@H]1[C@H](Cn2nnc3ccccc3c2=O)CC[C@@H]1C(=O)c1ccc(OCCC2CCOCC2)cc1	CDK8	cell-free assay, competition with immobilised ligand	1 µM	remaining binding	100%
Cn1c2c(c3ccc(Cl)c(Cl)c31)C(C#N)C1(CCCCC1)NC2=O (racemic)	CDK8	thermal stability, DSF	10 µM	ΔTm	0.4 °C
CCC(=O)N[C@H]1CC[C@@H](C(=O)N(C)c2ccc(-c3nc4ccccc4o3)cc2)C1	CDK8	cell-free assay, competition with immobilised ligand	1 µM	remaining binding	100%
CCN1CCC2(CC1)NC(=O)c1c(c3ccc(Cl)c(Cl)c3n1C)C2C#N (racemic)	CDK8	thermal stability, DSF	10 µM	ΔTm	1.2 °C
O=C(Nc1cnn(-c2csc(C(=O)NC3COC3)c2)c1)Nc1ccccc1Cl	CDK8 with cyclin C	enzyme activity, inhibitor	5 µM	remaining activity	101%
CN1CCN(C(=O)c2ccc3cc(CCNc4ccnc5ccc(C#N)cc45)ccc3c2)CC1	CDK8	binding, competition with immobilised ligand	2 µM	inhibition	> 85%
O=C(N1CCS(=O)(=O)CC1)N1C[C@H](c2ccc(OC(F)(F)F)cc2)C[C@H](c2nc(C3CC3)no2)C1	CDK8	cell-free assay, competition with immobilised ligand	1 µM	remaining binding	100%
Cn1c2c(c3ccccc31)C(C#N)C(C)(C)NC2=O (centres unmarked)	CDK8	thermal stability, DSF	10 µM	ΔTm	0.8 °C
